Test results taken from ChEMBL document CHEMBL4828755, “A sulfonyl fluoride derivative inhibits EGFRL858R/T790M/C797S by covalent modification of the catalytic lysine” (Eur J Med Chem, 2021).
pIC50: −log10 of the molar value. Activity calls are given as the source filed them. The rule behind the calls is not given here.

Tests used:
[1] = target: Platelet-derived growth factor receptor alpha (Homo sapiens) (UniProt P16234); experiment: Inhibition of GST-tagged human recombinant PDGFR alpha (550 to 1089 residues) expressed in baculovirus expression system at 1 uM by Z'-LYTE assay
Platelet-derived growth factor receptor alpha (Homo sapiens), sequence (P16234 whole entry, the tested form may be a part): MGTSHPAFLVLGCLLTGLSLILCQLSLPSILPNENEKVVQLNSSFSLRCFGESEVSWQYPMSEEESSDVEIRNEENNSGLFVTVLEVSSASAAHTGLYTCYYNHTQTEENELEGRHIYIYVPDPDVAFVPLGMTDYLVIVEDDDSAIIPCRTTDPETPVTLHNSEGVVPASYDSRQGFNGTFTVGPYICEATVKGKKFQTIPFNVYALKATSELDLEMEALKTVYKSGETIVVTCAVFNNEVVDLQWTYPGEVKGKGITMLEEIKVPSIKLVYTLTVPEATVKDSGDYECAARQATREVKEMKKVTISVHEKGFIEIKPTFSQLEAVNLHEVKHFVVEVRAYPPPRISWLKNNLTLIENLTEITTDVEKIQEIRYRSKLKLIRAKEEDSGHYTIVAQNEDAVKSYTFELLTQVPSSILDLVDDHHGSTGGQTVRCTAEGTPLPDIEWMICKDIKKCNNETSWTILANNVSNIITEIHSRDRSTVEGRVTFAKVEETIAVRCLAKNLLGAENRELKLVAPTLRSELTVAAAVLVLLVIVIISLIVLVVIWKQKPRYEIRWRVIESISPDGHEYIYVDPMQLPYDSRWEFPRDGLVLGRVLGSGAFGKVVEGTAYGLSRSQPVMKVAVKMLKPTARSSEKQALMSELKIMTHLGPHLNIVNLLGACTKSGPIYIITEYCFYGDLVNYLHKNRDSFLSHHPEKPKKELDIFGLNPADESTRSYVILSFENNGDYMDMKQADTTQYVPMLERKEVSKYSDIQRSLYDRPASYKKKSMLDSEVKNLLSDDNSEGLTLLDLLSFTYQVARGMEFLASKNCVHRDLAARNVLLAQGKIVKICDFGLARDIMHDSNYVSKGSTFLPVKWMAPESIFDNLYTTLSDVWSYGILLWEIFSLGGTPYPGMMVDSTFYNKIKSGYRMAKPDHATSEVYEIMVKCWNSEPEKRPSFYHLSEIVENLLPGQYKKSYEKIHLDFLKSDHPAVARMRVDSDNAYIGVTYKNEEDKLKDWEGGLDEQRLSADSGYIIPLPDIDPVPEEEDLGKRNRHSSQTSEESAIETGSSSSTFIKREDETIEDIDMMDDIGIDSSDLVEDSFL
Method in brief: (§1)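 Z'-LYTE FRET kinase panel; phosphorylation of a reference peptide measured with ATP at each enzyme's Km. Compounds tested in 1% DMSO at 0.1 and/or 1 μM. Values are means of two independent experiments with standard deviations.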

[2] = target: Epidermal growth factor receptor (Homo sapiens, UniProt P00533); format: ADME
Epidermal growth factor receptor (Homo sapiens, UniProt P00533), sequence (P00533 whole entry): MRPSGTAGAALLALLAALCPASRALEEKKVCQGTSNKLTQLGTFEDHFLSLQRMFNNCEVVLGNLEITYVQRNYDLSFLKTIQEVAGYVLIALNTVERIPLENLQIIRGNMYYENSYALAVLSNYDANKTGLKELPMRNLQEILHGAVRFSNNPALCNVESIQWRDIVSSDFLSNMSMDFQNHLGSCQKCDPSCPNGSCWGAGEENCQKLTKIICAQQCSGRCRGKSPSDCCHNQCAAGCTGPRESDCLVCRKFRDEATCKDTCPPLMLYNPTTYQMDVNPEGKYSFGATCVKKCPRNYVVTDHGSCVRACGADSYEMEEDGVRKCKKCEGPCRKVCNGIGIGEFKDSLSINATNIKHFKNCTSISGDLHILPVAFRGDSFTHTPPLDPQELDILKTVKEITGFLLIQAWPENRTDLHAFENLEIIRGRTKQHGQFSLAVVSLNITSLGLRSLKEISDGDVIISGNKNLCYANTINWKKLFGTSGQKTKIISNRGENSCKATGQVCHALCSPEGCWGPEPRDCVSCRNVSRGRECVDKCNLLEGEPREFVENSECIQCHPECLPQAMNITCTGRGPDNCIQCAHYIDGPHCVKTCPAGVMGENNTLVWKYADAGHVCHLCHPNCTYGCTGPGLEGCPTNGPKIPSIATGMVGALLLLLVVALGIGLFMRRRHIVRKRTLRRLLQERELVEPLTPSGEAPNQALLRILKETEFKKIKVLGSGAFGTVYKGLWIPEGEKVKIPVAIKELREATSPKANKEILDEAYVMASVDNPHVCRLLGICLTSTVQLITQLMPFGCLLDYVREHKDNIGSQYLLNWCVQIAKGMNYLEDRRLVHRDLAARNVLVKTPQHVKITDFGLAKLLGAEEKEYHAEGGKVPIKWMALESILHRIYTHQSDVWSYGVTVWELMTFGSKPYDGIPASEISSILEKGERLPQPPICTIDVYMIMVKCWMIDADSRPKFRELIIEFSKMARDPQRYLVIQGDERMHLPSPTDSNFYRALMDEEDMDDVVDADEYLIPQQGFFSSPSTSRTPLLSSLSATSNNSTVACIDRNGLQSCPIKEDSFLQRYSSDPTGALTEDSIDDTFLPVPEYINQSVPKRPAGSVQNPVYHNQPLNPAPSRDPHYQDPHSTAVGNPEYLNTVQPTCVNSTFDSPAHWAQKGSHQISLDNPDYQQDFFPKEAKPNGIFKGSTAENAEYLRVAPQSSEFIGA

[3] = target: T1, Aurora kinase A (Homo sapiens) (UniProt O14965); experiment: Inhibition of His-tagged human full length recombinant AURKA expressed in baculovirus expression system at 1 uM by Z'-LYTE assay; method in brief: as §1
T1 sequence (whole entry): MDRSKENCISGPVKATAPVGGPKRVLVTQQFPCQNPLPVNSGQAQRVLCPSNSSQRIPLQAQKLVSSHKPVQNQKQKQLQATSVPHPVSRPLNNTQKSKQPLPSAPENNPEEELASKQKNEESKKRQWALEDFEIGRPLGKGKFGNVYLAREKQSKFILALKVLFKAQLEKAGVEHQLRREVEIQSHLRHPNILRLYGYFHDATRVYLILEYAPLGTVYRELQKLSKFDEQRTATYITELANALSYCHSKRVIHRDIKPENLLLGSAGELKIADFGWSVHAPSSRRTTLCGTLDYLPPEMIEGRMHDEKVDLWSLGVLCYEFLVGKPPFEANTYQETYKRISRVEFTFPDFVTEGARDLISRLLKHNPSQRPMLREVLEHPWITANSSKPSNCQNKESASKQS

[4] = target: Cyclin-dependent kinase 5 (Homo sapiens) (UniProt Q00535); experiment: Inhibition of GST/His-tagged human full length recombinant CDK5 expressed in baculovirus expression system at 1 uM by Z'-LYTE assay; method in brief: as §1
Cyclin-dependent kinase 5 (Homo sapiens), sequence (Q00535 whole entry, looked up): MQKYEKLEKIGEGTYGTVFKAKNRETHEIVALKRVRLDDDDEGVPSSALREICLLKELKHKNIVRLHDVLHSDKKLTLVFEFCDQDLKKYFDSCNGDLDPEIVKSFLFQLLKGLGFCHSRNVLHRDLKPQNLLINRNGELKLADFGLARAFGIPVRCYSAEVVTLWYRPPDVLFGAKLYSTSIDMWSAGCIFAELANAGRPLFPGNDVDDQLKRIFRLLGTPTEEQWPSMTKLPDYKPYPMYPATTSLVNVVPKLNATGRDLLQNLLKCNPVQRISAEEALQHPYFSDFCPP

[5] = target: Epidermal growth factor receptor (Homo sapiens, UniProt P00533, C797S/L858R/T790M); experiment: Inhibition of EGFR L858R/T790M/C797S triple mutant (unknown origin) using […] preincubated with enzyme and ATP at Km for 3 hrs followed by substrate addition and measured after 1 hr by TR-FRET assay
Epidermal growth factor receptor (Homo sapiens, UniProt P00533, C797S/L858R/T790M), sequence (P00533 25-1210 T790M/C797S/L858R limits assumed): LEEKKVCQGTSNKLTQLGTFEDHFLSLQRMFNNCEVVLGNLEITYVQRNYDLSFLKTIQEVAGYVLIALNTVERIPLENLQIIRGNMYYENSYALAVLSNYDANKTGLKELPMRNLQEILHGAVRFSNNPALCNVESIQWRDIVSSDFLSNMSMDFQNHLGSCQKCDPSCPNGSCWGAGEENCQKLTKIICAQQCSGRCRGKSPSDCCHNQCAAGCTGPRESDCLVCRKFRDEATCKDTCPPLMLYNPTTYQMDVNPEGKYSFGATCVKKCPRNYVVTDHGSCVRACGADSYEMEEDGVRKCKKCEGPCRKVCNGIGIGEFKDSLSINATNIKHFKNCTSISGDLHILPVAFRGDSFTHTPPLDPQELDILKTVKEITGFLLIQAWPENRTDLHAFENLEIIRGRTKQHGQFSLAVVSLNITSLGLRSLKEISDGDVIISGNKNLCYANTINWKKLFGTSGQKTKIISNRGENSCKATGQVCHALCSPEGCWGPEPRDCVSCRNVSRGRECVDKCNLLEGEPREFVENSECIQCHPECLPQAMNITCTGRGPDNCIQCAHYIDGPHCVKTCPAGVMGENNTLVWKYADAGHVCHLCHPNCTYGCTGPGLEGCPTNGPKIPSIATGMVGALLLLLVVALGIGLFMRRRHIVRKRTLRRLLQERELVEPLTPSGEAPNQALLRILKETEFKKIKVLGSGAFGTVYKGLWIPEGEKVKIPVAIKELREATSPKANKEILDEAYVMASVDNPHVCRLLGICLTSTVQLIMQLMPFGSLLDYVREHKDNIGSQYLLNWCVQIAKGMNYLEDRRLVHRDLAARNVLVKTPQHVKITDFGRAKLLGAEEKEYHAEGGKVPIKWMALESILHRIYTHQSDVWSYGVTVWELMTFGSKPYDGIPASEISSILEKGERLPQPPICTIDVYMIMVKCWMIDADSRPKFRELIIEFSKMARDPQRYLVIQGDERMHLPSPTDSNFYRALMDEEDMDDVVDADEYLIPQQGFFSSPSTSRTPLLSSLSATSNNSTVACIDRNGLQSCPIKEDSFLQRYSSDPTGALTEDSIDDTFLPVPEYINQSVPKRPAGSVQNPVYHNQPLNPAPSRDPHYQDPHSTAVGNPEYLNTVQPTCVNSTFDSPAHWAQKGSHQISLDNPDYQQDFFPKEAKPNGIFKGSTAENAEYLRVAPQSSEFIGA

[6] = target: Rho-associated protein kinase 1 (Homo sapiens) (UniProt Q13464); experiment: Inhibition of GST-tagged human recombinant ROCK1 (1 to 535 residues) expressed in baculovirus expression system at 1 uM by Z'-LYTE assay; method in brief: as §1
Rho-associated protein kinase 1 (Homo sapiens), sequence (Q13464 2-1354 limits assumed): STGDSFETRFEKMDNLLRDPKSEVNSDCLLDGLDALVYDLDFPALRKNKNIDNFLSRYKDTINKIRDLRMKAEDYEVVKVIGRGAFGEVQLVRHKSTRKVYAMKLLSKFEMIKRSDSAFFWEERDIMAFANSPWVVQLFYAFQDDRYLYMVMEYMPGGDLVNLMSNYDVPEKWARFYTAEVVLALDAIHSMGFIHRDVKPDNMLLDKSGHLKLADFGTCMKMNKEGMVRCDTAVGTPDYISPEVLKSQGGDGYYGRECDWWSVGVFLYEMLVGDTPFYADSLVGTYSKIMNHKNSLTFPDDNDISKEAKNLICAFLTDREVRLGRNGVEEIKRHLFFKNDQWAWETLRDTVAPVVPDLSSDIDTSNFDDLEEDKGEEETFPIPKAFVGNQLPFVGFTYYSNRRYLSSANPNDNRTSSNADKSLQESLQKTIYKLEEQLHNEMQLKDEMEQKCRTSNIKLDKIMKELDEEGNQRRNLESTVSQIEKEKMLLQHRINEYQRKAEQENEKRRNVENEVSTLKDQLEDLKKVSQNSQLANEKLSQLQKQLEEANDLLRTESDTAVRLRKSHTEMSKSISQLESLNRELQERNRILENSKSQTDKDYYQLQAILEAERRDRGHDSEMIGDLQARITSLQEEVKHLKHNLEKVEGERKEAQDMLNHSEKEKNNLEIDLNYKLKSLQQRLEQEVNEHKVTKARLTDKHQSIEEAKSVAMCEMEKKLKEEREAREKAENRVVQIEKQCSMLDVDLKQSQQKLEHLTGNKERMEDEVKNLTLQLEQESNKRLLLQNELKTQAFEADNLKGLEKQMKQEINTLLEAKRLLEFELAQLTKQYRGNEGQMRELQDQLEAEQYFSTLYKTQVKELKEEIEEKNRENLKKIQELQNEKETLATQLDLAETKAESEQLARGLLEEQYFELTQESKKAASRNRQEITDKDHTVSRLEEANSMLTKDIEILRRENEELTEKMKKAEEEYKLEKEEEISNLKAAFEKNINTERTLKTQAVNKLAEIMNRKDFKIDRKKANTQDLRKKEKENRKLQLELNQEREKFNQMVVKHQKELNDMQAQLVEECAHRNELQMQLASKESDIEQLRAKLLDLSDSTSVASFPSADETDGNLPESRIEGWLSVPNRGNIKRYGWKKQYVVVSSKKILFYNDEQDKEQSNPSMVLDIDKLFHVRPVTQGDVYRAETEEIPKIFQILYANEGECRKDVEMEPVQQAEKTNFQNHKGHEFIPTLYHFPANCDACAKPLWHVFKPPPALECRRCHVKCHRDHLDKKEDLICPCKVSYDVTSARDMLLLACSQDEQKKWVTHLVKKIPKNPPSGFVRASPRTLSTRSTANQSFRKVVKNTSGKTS

[7] = target: Vascular endothelial growth factor receptor 2 (Homo sapiens) (UniProt P35968); experiment: Inhibition of His-tagged human recombinant VEGFR2 (789 to 1356 residues) expressed in baculovirus expression system at 1 uM by Z'-LYTE assay; method in brief: as §1
[8] = target: T2, Inhibitor of nuclear factor kappa-B kinase subunit beta (Homo sapiens) (UniProt O14920); experiment: Inhibition of GST-tagged human full length recombinant IKKbeta expressed in baculovirus expression system at 100 to 1000 nM by Z'-LYTE assay; details: dose 100-1000 nM
T2 sequence (whole entry): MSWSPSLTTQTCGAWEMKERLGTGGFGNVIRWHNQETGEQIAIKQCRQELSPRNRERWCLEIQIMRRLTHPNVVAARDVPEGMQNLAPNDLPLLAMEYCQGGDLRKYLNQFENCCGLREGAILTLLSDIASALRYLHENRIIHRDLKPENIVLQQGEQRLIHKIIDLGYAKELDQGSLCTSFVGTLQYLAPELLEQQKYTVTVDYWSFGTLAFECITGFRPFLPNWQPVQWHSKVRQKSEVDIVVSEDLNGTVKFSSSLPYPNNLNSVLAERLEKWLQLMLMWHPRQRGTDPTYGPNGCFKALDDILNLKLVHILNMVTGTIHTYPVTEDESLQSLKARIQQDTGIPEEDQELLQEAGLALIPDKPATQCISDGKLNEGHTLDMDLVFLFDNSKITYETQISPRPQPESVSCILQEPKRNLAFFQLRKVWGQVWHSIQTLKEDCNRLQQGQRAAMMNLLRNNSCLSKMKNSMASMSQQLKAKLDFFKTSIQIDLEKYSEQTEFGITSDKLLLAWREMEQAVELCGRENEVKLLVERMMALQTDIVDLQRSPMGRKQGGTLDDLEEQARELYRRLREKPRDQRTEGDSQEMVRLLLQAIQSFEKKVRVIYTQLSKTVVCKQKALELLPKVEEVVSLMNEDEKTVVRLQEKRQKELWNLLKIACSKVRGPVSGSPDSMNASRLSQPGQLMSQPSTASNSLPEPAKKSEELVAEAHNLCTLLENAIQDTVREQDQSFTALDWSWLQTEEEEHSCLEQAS

Compound | inhibition [1] | pIC50 [2] | inhibition [3] | inhibition [4] | pIC50 [5] | inhibition [6] | inhibition [7] | inhibition [8]
COc1cc(N2CCN(C(C)=O)CC2)ccc1Nc1ncc(Cl)c(Nc2ccc(NCc3ccc(S(=O)(=O)F)cc3)cc2)n1 | < 25% | 7.52 | 100% | 90% | 8.55 | < 25% | < 25% | –
C#CCNC(=O)c1cc(Nc2cc(C3CC3)[nH]n2)nc(N2CCN(Cc3ccc(S(=O)(=O)F)cc3)CC2)n1 | – | – | – | – | – | – | – | inactive
